For orientation: inhibition means the relative decrease from the control value, in per cent.

The test system of data set [1] is T47D. As to the kind of experiment: Inhibition of major vault protein expression in human T47D cells at 100 nM by syber green assay. The format is functional, cell-based.
Data set [2] concerns T47D. As to the kind of experiment: Inhibition of PR-B gene expression in human T47D cells at 25 nM by syber green assay in presence of 10 nM estradiol. Format: functional, cell-based.
Data set [3] deals with T47D. As to the kind of experiment: Inhibition of PR-B mRNA gene expression in human T47D cells at 100 nM by syber green assay. Format: functional. A digest of the protocol:
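T47D cells in RPMI-1640 with 10% FBS, NEAA, insulin, 37 °C, 5% CO2. Plated two days before transfection without antibiotics. Oligofectamine-mediated duplex RNA transfection at 100 nM final, medium changed at 24 h, harvest five days post-transfection. Total RNA extracted with TRIzol. hPR mRNA quantified by SYBR Green qPCR: 50 °C 2 min, 95 °C 10 min, then 40 cycles of 95 °C 15 s / 60 °C 1 min.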

In data set [4] the test system is T47D. As to the kind of experiment: Inhibition of PR-A mRNA gene expression in human T47D cells at 100 nM by syber green assay. Format: functional. A digest of the protocol: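 T47D cells plated at 80,000/well without antibiotics two days before Oligofectamine transfection with agRNA duplex (25 or 100 nM final); medium changed at 24 h, harvest day 5 unless stated otherwise. TRIzol total RNA; PR mRNA by real-time PCR with SYBR Green: 50 °C 2 min, 95 °C 10 min, 40 cycles 95 °C 15 s/60 °C 1 min.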

Data set [5] concerns T47D. As to the kind of experiment: Inhibition of PR-A gene expression in human T47D cells at 25 nM by syber green assay in presence of 10 nM estradiol. Format: functional, cell-based.
In data set [6] the test system is T47D. As to the kind of experiment: Cytotoxicity against human T47D cells assessed as effect on cellular morphology. Format: cell-based.

SMILES strings stand for the structures. The source made the active and inactive calls. No cut-off for these calls is given here.

For the compound `Cc1cn(CC(=O)N(CCNC(=O)CN(CCNC(=O)CN(CCNC(=O)CN(CCNC(=O)CN(CCNC(=O)CN(CCNC(=O)CN(CCNC(=O)CN(CCNC(=O)CN(CCNC(=O)CN(CCNC(=O)CN(CCNC(=O)CN(CCNC(=O)CN(CCNC(=O)CN(CCNC(=O)CN(CCNC(=O)CN(CCNC(=O)CN(CCNC(=O)CN(CCNC(=O)CN(CCNC(=O)CN(CCNC(=O)CN)C(=O)Cn2cnc3c(N)ncnc32)C(=O)Cn2cnc3c(=O)[nH]c(N)nc32)C(=O)Cn2cnc3c(=O)[nH]c(N)nc32)C(=O)Cn2ccc(N)nc2=O)C(=O)Cn2cnc3c(N)ncnc32)C(=O)Cn2cnc3c(=O)[nH]c(N)nc32)C(=O)Cn2cnc3c(=O)[nH]c(N)nc32)C(=O)Cn2cnc3c(=O)[nH]c(N)nc32)C(=O)Cn2ccc(=O)[nH]c2=O)C(=O)Cn2cnc3c(=O)[nH]c(N)nc32)C(=O)Cn2cnc3c(N)ncnc32)C(=O)Cn2cnc3c(=O)[nH]c(N)nc32)C(=O)Cn2cnc3c(N)ncnc32)C(=O)Cn2cnc3c(=O)[nH]c(N)nc32)C(=O)Cn2ccc(=O)[nH]c2=O)C(=O)Cn2ccc(=O)[nH]c2=O)C(=O)Cn2ccc(N)nc2=O)C(=O)Cn2ccc(N)nc2=O)C(=O)Cn2ccc(N)nc2=O)CC(=O)NCCN(CC(=O)NCC(=O)O)C(=O)Cn2cc(C)c(=O)[nH]c2=O)c(=O)[nH]c1=O`, the inhibition result in data set [1], in data set [2] and in data set [5] was “Active” throughout. Further, the inhibition at 0.1 µM in data set [3] and in data set [4] was 81% throughout.

Take `Cc1cn([C@H]2C[C@H](OP(=O)(O)OC[C@H]3O[C@@H](n4cc(C)c(=O)[nH]c4=O)C[C@@H]3O)[C@@H](COP(=O)(O)O[C@H]3[C@@H](O)[C@H](n4ccc(N)nc4=O)O[C@@H]3COP(=O)(O)O[C@H]3[C@@H](O)[C@H](n4ccc(N)nc4=O)O[C@@H]3COP(=O)(O)O[C@H]3[C@@H](O)[C@H](n4cnc5c(N)ncnc54)O[C@@H]3COP(=O)(O)O[C@H]3[C@@H](O)[C@H](n4ccc(N)nc4=O)O[C@@H]3COP(=O)(O)O[C@H]3[C@@H](O)[C@H](n4cnc5c(N)ncnc54)O[C@@H]3COP(=O)(O)O[C@H]3[C@@H](O)[C@H](n4ccc(N)nc4=O)O[C@@H]3COP(=O)(O)O[C@H]3[C@@H](O)[C@H](n4ccc(N)nc4=O)O[C@@H]3COP(=O)(O)O[C@H]3[C@@H](O)[C@H](n4ccc(=O)[nH]c4=O)O[C@@H]3COP(=O)(O)O[C@H]3[C@@H](O)[C@H](n4cnc5c(=O)[nH]c(N)nc54)O[C@@H]3COP(=O)(O)O[C@H]3[C@@H](O)[C@H](n4cnc5c(N)ncnc54)O[C@@H]3COP(=O)(O)O[C@H]3[C@@H](O)[C@H](n4ccc(N)nc4=O)O[C@@H]3COP(=O)(O)O[C@H]3[C@@H](O)[C@H](n4ccc(N)nc4=O)O[C@@H]3COP(=O)(O)O[C@H]3[C@@H](O)[C@H](n4cnc5c(=O)[nH]c(N)nc54)O[C@@H]3COP(=O)(O)O[C@H]3[C@@H](O)[C@H](n4ccc(N)nc4=O)O[C@@H]3COP(=O)(O)O[C@H]3[C@@H](O)[C@H](n4ccc(=O)[nH]c4=O)O[C@@H]3COP(=O)(O)O[C@H]3[C@@H](O)[C@H](n4ccc(N)nc4=O)O[C@@H]3COP(=O)(O)O[C@H]3[C@@H](O)[C@H](n4ccc(=O)[nH]c4=O)O[C@@H]3COP(=O)(O)O[C@H]3[C@@H](O)[C@H](n4ccc(N)nc4=O)O[C@@H]3COP(=O)(O)O[C@H]3[C@@H](O)[C@H](n4ccc(=O)[nH]c4=O)O[C@@H]3CO)O2)c(=O)[nH]c1=O`: the inhibition at 0.1 µM in data set [3] and in data set [4] was under 20% each time. In addition, the Activity entry in data set [6] was “Non-toxic”.

For the compound `Cc1cn(CC(=O)N(CCNC(=O)CN(CCNC(=O)CN(CCNC(=O)CN(CCNC(=O)CN(CCNC(=O)CN(CCNC(=O)CN(CCNC(=O)CN(CCNC(=O)CN(CCNC(=O)CN(CCNC(=O)CN(CCNC(=O)CN(CCNC(=O)CN(CCNC(=O)CN(CCNC(=O)CN(CCNC(=O)CN(CCNC(=O)CN(CCNC(=O)CN(CCNC(=O)CN(CCNC(=O)CN(CCNC(=O)CN)C(=O)Cn2cnc3c(=O)[nH]c(N)nc32)C(=O)Cn2cnc3c(=O)[nH]c(N)nc32)C(=O)Cn2cnc3c(=O)[nH]c(N)nc32)C(=O)Cn2ccc(=O)[nH]c2=O)C(=O)Cn2cnc3c(=O)[nH]c(N)nc32)C(=O)Cn2cnc3c(N)ncnc32)C(=O)Cn2cnc3c(=O)[nH]c(N)nc32)C(=O)Cn2cnc3c(N)ncnc32)C(=O)Cn2cnc3c(=O)[nH]c(N)nc32)C(=O)Cn2ccc(=O)[nH]c2=O)C(=O)Cn2ccc(=O)[nH]c2=O)C(=O)Cn2ccc(N)nc2=O)C(=O)Cn2ccc(N)nc2=O)C(=O)Cn2ccc(N)nc2=O)C(=O)Cn2ccc(N)nc2=O)C(=O)Cn2cnc3c(N)ncnc32)C(=O)Cn2ccc(=O)[nH]c2=O)C(=O)Cn2ccc(N)nc2=O)C(=O)Cn2ccc(=O)[nH]c2=O)CC(=O)NCCN(CC(=O)NCC(=O)O)C(=O)Cn2cc(C)c(=O)[nH]c2=O)c(=O)[nH]c1=O`, the inhibition entry in data set [1], in data set [2] and in data set [5] was “Active” throughout. Moreover, the inhibition at 0.1 µM in data set [3] and in data set [4] was 91% each time.
